# Screening data: PubChem BioAssay, Johns Hopkins Ion Channel Center
# Kir21 block: blocks the mouse Kir2.1 inward-rectifier potassium channel | P35561 | HEK293-Kir2.1, FluxOR thallium flux fluorescence; hits give low values | B-score at 10 µM | 310,000 compounds, 0.85% hits;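 active = fluorescence ratio B-score at or below minus 3 SD of library scores, with starting-brightness B-score within 2 SD, cut at about -4.2 in these data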;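 note: channel flux triggered by added potassium and thallium sulfate stimulus; B-score of peak minus minimum fluorescence over baseline after thallium stimulus; more negative B-score means stronger Kir2.1 block with less thallium influx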
# hERG protect: hERG (human) protection from proarrhythmic block; Q12809; CHO-hERG, FluxOR thallium flux, dofetilide IC70 present; activation (rescue from dofetilide block), less the hit threshold, % at 10 µM; 310,000 compounds, 0.51% hits; AID 1511;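 active = activation above the mean of controls blocked by dofetilide plus 5 SD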;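 note: thallium influx through hERG after potassium depolarization seen as dye fluorescence rise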
# KCNQ1 block: human KCNQ1 channel inhibition. 310,000 compounds, 1.3% hits. AID 2642. CHO-K1 KCNQ1, FluxOR thallium flux fluorescence; hits give high values. B-score at 10 µM;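 active = compounds whose thallium flux B-score, printed positive for inhibition, exceeds three library SD while starting fluorescence stays within three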;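 note: channel opened by potassium depolarization with thallium stimulus after 20 min compound exposure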
# KCNQ1 act: potentiates or activates the human KCNQ1 potassium channel; P51787; CHO-K1 KCNQ1, thallium flux FluxOR fluorescence; hits give high values; B-score at 10 µM; 310,000 compounds, 0.35% hits; AID 2648;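 active = fluorescence ratio B-score, a plate-corrected score, at least three library SD, with initial intensity B-score within 5 SD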
#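 Doses: Single concentration per compound, DMSO matched to controls | Test system: KCNQ1-transfected CHO-K1 cells | Timing: 90 min dye loading and 20 min compound exposure, both at room temperature | Measured by: Kinetic FluxOR thallium fluorescence, 10-s 1-Hz baseline, 110-s post-stimulus read | Medium: Assay buffer with matched DMSO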
# KCNK9 block: blocks the human KCNK9 two-pore domain potassium channel; Q9NPC2; HEK293 KCNK9, FluxOR thallium flux fluorescence; hits give low values; 310,000 compounds, 1.2% hits; B-score at 10 µM;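 active = ratio B-score over 3 SD below the library mean, with starting fluorescence within 5 SD of its mean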;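 note: negative B-score means less thallium flux so channel inhibition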
# KCNK3 block: human KCNK3 channel inhibition, primary screen. CHO-KCNK3 thallium flux, FluxOR fluorescence; hits give low values. B-score at 10 µM. 340,000 compounds, 0.84% hits. AID 602410;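 active = B-score under library mean minus 4 SD, starting fluorescence ratio at most library mean plus 5 SD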;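 note: more negative B-score means stronger inhibition of thallium flux through KCNK3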
# Target sequence (O14649 whole entry, looked up): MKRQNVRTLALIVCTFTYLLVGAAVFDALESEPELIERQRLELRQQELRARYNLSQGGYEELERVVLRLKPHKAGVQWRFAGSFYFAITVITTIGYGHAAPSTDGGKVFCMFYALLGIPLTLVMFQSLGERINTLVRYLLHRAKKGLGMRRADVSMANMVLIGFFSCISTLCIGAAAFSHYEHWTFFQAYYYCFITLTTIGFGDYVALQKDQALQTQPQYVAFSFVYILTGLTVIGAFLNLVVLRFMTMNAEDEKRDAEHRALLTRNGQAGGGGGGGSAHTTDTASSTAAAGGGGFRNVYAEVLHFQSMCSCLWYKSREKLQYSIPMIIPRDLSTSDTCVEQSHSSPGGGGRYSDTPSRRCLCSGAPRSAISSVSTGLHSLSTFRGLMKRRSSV
# KCNK9 block conf: human KCNK9 inhibitor confirmation. shares compounds with KCNK9 block. HEK293 KCNK9 cells, FluxOR thallium flux fluorescence. inhibition, % at 10 µM. 4,900 compounds, 43% hits;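 active = thallium signal inhibited by more than 5 SD of the compound-free buffer control wells, on both duplicate plates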;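 note: 0% = assay buffer control wells without compound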
# Kir2-1 spec: mouse Kir2.1 off-target activity of KCNK9 modulators; shares compounds with KCNK9 block; 4,900 compounds, 4% hits; inhibition, % at 10 µM; Kir2.1 cells, FluxOR thallium flux fluorescence;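 active = thallium signal drop more than 5 SD beyond the mean of the no-compound control wells, seen in both duplicate plates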;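 note: signal is fluorescence rise after thallium addition divided by baseline fluorescence; plate controls were assay buffer only for no effect and full block by chlorpromazine control for full effect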
# HEK293 Tl ctr: non-induced cell nonspecific activity of KCNK9 modulators; shares compounds with KCNK9 block; non-induced KCNK9-HEK293, FluxOR thallium flux; inhibition, % at 10 µM; 4,900 compounds, 40% hits;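 active = thallium signal drop beyond 5 SD of the untreated control mean, on both duplicate plates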;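 note: plate controls were buffer only IC0 wells for no effect and SID17386958 at its maximal inhibitory level for full effect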
# An asterisk follows results filed as active; i = inactive; x = no result given. This is a sample that favours compounds with a hit; in the whole collection about 3.7% have one here.
SMILES,Kir21 block,hERG protect,KCNQ1 block,KCNQ1 act,KCNK9 block,KCNK3 block,KCNK9 block conf,Kir2-1 spec,HEK293 Tl ctr
Cc1ccc(C)c(NC(=O)c2ccccc2Sc2ccc([N+](=O)[O-])cc2Cl)c1,-0.02,-4,i,i,-14*,i,61%*,i,47%*
CC1CC(C)CN(C(=O)COC(=O)COc2ccccc2C#N)C1 (stereo not drawn),x,x,x,x,x,i,x,x,x
COc1ccc(NC(=O)C23CC4CC(C2)CC(c2ccc(C)cc2)(C4)C3)cc1,0.02,-12,i,i,i,i,i,i,i
CN(C)c1ccc(/C=C/c2nnnn2-c2ccccc2)cc1,-0.15,-14,i,i,i,i,x,x,x
Cc1cccc(C(=O)OCC(=O)c2c(C)[nH]c3ccccc23)c1O,x,x,x,x,x,i,x,x,x
COc1ccc(CN(C)S(=O)(=O)c2nnc(NC(=O)c3ccccc3)s2)cc1OC,-0.39,-6,i,i,i,i,x,x,x
COc1cc(N=c2ssnc2Cl)c(OC)cc1Cl,-1.6,-20,i,i,i,i,i,i,i
CCOC(=O)CSc1nc(C)nc2c1sc1nc(C)c(C(C)=O)c(-c3ccc(OC)cc3)c12,0,-5,i,i,-11*,i,48%*,i,46%*
Cc1ccc(C(=O)C(C)OC(=O)CN2C(=O)NC3(CCCC3)C2=O)cc1C (stereo not drawn),1.4,-15,i,i,i,i,x,x,x
COc1cc(/C=N/Nc2nc(Nc3ccccc3)nc(-n3nc(C)cc3C)n2)cc(OC)c1OC,0.17,-31,8*,i,-9.4*,i,46%*,i,i
CC1=CC(C/C(C)=C/COc2ccc3ccc(=O)oc3c2)OC1=O (stereo not drawn),0.12,-10,i,i,i,i,x,x,x
Clc1ccc(-c2csc3ncnc(N4CCc5ccccc5C4)c23)cc1,-0.48,-14,i,i,-10*,i,45%*,i,40%*
COc1ccccc1C(=O)COC(=O)c1cccc(S(=O)(=O)N2CCCC2)c1,1.3,-17,i,i,i,i,x,x,x
CCC1(C)CC(CCNS(=O)(=O)c2ccc(C)cc2)(c2ccc(C)cc2)CCO1 (stereo not drawn),-1.4,-9,i,i,i,i,x,x,x
COc1ccc(-c2ccc(SCC(=O)c3ccccc3)nn2)cc1OC,1.8,-17,i,i,-11*,i,60%*,i,i
Cc1c(NC(=S)NC(=O)c2ccccc2Cl)c(=O)n(-c2ccccc2)n1C,-0.11,-3,i,i,i,i,x,x,x
CC(C)c1ccc(Nc2nnc(SCC(=O)NCC3CCCO3)s2)cc1 (stereo not drawn),x,x,x,x,x,i,x,x,x
CC1Cc2ccccc2N1C(=O)/C=C/c1cccc(F)c1 (stereo not drawn),1.3,-19,i,i,i,i,i,i,i
COc1cccc(CNC(=O)c2cc3c(C)nc4ccccc4c3o2)c1,0.92,-14,i,i,i,i,x,x,x
Cc1ccc(Cl)c(N/C=C/C(=O)c2ccccc2)c1,-0.44,-1,i,i,-15*,i,70%*,i,38%*
Cc1ccc(S(=O)(=O)NN2C(=O)/C(=C\c3ccc(Cl)cc3)SC2=S)cc1,1.7,-2,i,i,i,i,x,x,x
Cc1ccccc1N1CCN(Cc2cccc(C(=O)O)c2)CC1,-0.44,-6,i,i,i,i,x,x,x
